Values after ≈ are worked out from the molar mass of the structure shown. Active and inactive are the calls of the source. No cut-off for these calls is given here.
Legend:
Bacillus anthracis [1] = assay: Antibacterial activity against permeabilized polA-deficient Bacillus anthracis Sterne assessed as inhibition of DNA replication by cell based assay; format: functional, organism-based
Procedure, shortened: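 ATP-dependent DNA replication measured in permeabilized ΔpolA B. anthracis Sterne cells by a modified Brown et al. method, testing whether compounds block an intact replisome.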

Bacillus subtilis [2] = assay: Inhibition of Bacillus subtilis class C DNA polymerase 3
Procedure, shortened: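 B. subtilis Pol IIIC polymerase assay in 96-well format on DNase-activated chromosomal DNA substrate, which needs no helicase function.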

DnaC helicase = molecular target: T1, DnaC helicase (Staphylococcus aureus, UniProt Q9AQH7); assay: Inhibition of Staphylococcus aureus Smith DNA helicase DnaC assessed as strand unwinding after 30 mins by FRET assay
T1 sequence (Q9AQH7 whole entry): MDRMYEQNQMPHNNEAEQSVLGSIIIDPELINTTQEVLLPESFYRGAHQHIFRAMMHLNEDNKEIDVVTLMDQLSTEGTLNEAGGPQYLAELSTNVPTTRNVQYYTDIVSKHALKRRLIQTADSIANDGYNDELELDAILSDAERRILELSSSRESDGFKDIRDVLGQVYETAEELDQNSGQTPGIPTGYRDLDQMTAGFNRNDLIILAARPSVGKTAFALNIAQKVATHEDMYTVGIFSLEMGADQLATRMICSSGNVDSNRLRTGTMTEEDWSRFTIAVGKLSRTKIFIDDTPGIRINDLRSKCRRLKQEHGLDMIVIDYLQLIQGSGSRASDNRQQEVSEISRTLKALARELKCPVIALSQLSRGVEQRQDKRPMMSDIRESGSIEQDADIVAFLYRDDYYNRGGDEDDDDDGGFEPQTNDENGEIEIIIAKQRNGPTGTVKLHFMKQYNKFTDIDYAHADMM

Staphylococcus aureus [3] = assay: Antibacterial activity against Staphylococcus aureus Smith by broth microdilution method; format: functional
HeLa = assay: Cytotoxicity against human HeLa cells by MTT assay; format: cell-based
Bacillus anthracis [4] = assay: Antibacterial activity against Bacillus anthracis Sterne by broth microdilution method; format: functional
[5] = Selectivity ratio of IC50 for Staphylococcus aureus Smith DNA helicase DnaC to IC50 for Bacillus anthracis DNA helicase DnaB
Escherichia coli [6] = assay: Antibacterial activity against TolC deficient Escherichia coli 701 by broth microdilution method; format: functional
Staphylococcus aureus [7] = assay: Antibacterial activity against Staphylococcus aureus ATCC 25923 by broth microdilution method; format: functional
Bacillus cereus = assay: Antibacterial activity against Bacillus cereus ATCC 4342 by broth microdilution method; format: functional
Enterococcus faecalis [8] = assay: Antibacterial activity against vancomycin-resistant Enterococcus faecalis ATCC 51575 by broth microdilution method; format: functional
Bacillus subtilis [9] = assay: Antibacterial activity against Bacillus subtilis BD54 by broth microdilution method; format: functional
Bacillus thuringiensis = assay: Antibacterial activity against Bacillus thuringiensis ATCC 10792 by broth microdilution method; format: functional
Bacillus licheniformis = assay: Antibacterial activity against Bacillus licheniformis ATCC 14580 by broth microdilution method; format: functional; details: DSM 13=ATCC 14580
Enterococcus faecalis [10] = assay: Antibacterial activity against Enterococcus faecalis ATCC 29212 by broth microdilution method; format: functional
[11] = Inhibition of Bacillus anthracis DNA helicase DnaB by Dixon plot analysis in presence of annealed oligonucleotide substrate
Procedure, shortened: (§1)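 FRET strand-unwinding assay with purified B. anthracis helicase, 6-FAM/BHQ1 annealed 60-mer duplex, pH 7.9 Tris, 2 mM MgCl2, 25 mM NaCl, 0.01% Triton X-100, 2.5 mM ATP, room temperature 30 min. Oligo substrate and inhibitor concentrations varied; Ki taken from a Dixon plot.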

Bacillus anthracis [12] = assay: Inhibition of Bacillus anthracis DNA helicase DnaB by Lineweaver-Burke plot analysis in presence of DNA substrate; procedure, shortened: as §1
Bacillus anthracis [13] = assay: Inhibition of Bacillus anthracis DNA helicase DnaB by competitive inhibition assay in presence of ATP
Procedure, shortened: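 Helicase FRET unwinding kinetics with B. anthracis enzyme, varying both ATP (0.625, 1.25, 2.5 mM and higher) and inhibitor concentrations; analysed by Dixon plot (1/V vs [I]).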

Priestia megaterium = assay: Antibacterial activity against Bacillus megaterium ATCC 12872 by broth microdilution method; format: functional
Escherichia coli [14] = assay: Antibacterial activity against Escherichia coli 700 expressing […] gene by broth microdilution method; format: functional
Staphylococcus aureus [15] = assay: Antibacterial activity against methicillin-resistant Staphylococcus aureus isolate 1094 by broth microdilution method; format: functional
Bacillus anthracis [16] = assay: Inhibition of single strand DNA-stimulated ATPase activity of Bacillus anthracis DNA helicase DnaB at 100 uM
Procedure, shortened: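 ssDNA-stimulated ATPase of B. anthracis helicase assayed with 100 μM inhibitor, 0.5 mM ATP and 200 pmole M13mp19 single-stranded DNA.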

Bacillus anthracis [17] = assay: Antibacterial activity against Bacillus anthracis Sterne at 4 times MIC within 5.5 hrs; format: functional, organism-based
Bacillus subtilis [18] = assay: Inhibition of Bacillus subtilis DNA gyrase up to 50 uM by gel mobility assay
Procedure, shortened: (§2)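 B. subtilis DNA gyrase activity measured by a published gel mobility assay; compounds tested up to 50 μM.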

[19] = system: Geobacillus stearothermophilus; assay: Antibacterial activity against Bacillus stearothermophilus ATCC 12980 by broth microdilution method; format: functional
[20] = Inhibition of Bacillus subtilis DNA gyrase by gel mobility assay; procedure, shortened: as §2

Structure (SMILES)	IC50 (Bacillus anthracis [1]) [µM]	IC50 (DnaC helicase) [µM]	MIC (Staphylococcus aureus [3]) [µM]	CC50 (HeLa) [µM]	MIC (Bacillus anthracis [4]) [µM]	also measured
COc1cc(C(=O)Nc2nc3ccc(S(=O)(=O)N4CCOCC4)cc3s2)cc(OC)c1OC	> 100	15	> 100	70	> 100	inhibition (Bacillus subtilis [2]): inactive
Cc1nc(-c2c[nH]c(C(=O)O)c2)cs1	> 100	12	> 100	> 100	> 100	
Nn1c(Cc2ccccc2F)nnc1SCc1cc(=O)oc2cc(O)c(O)cc12	100	15	> 100	> 100	> 100	Ratio IC50 [5]: 2
COc1ccc(Nc2nc(N)nc(-c3cc4ccccc4o3)n2)cc1	> 100	21	> 100	4	> 100	
Cc1c(CCC(=O)O)c(=O)oc2c(C)c(OCc3ccc(Br)cc3F)ccc12	25	180	> 100	> 100	10 (≈ 4.49 µg/mL)	MIC (Escherichia coli [6]): > 45 µg/mL; MIC (Staphylococcus aureus [7]): 11.2 µg/mL (≈ 24.9 µM); MIC (Bacillus cereus): 2.8 µg/mL (≈ 6.23 µM); MIC (Enterococcus faecalis [8]): > 45 µg/mL; MIC (Bacillus subtilis [9]): 4.2 µg/mL (≈ 9.35 µM); MIC (Bacillus thuringiensis): 2.8 µg/mL (≈ 6.23 µM); MIC (Bacillus licheniformis): 2.8 µg/mL (≈ 6.23 µM); MIC (Enterococcus faecalis [10]): > 45 µg/mL; Ki [11]: 8 µM; inhibition (Bacillus anthracis [12]): Active; inhibition (Bacillus anthracis [13]): Active; MIC (Priestia megaterium): > 45 µg/mL; MIC (Escherichia coli [14]): > 45 µg/mL; MIC (Staphylococcus aureus [15]): > 45 µg/mL; inhibition (Bacillus anthracis [16]): 16%; Activity (Bacillus anthracis [17]): Active; inhibition (Bacillus subtilis [18]): inactive; MIC [19]: 5.6 µg/mL (≈ 12.5 µM); Ratio IC50 [5]: 2
COc1cc(/C=C2\SC(=S)N(c3cccc(Cl)c3)C2=O)cc(OC)c1O	30	3	> 100	> 100	> 100	
COc1cc(/C=C2\SC(=S)N(c3cccc(C(F)(F)F)c3)C2=O)cc(OC)c1O	95	4	> 100	> 100	> 100	
CCOc1ccccc1C(=O)Nc1nc2ccc(S(N)(=O)=O)cc2s1	> 100	56	> 100	10	> 100	inhibition (Bacillus subtilis [2]): inactive
COc1cc(/C=C2\SC(=S)N(c3ccc([N+](=O)[O-])cc3)C2=O)cc(OC)c1O		0.7	> 100	11	> 100	
Oc1ccc(O)c(-c2ccc(-c3nnc(S)o3)o2)c1	> 100	> 100	> 100	66	25 (≈ 6.91 µg/mL)	
CO[C@@H]1[C@@H](OC(=O)c2ccc(C)[nH]2)[C@@H](O)[C@@H](Oc2ccc3c(O)c(NC(=O)c4c[nH]c(C(=O)Nc5c(O)c6ccc(O[C@H]7OC(C)(C)[C@H](OC)[C@@H](OC(=O)c8ccc(C)[nH]8)[C@H]7O)c(C)c6oc5=O)c4C)c(=O)oc3c2C)OC1(C)C [COUMERMYCIN]						IC50 [20]: < 1 µM
Cc1c(CCC(=O)O)c(=O)oc2c(C)c(OCc3cccc4ccccc34)ccc12	107	65	> 100	6	6 (≈ 2.41 µg/mL)	MIC (Escherichia coli [6]): > 40 µg/mL; MIC (Staphylococcus aureus [7]): 2.5 µg/mL (≈ 6.21 µM); MIC (Bacillus cereus): 2.5 µg/mL (≈ 6.21 µM); MIC (Enterococcus faecalis [8]): > 40 µg/mL; MIC (Bacillus subtilis [9]): 15.1 µg/mL (≈ 37.5 µM); MIC (Bacillus thuringiensis): 2.5 µg/mL (≈ 6.21 µM); MIC (Bacillus licheniformis): 2.5 µg/mL (≈ 6.21 µM); MIC (Enterococcus faecalis [10]): > 40 µg/mL; MIC (Priestia megaterium): > 40 µg/mL; MIC (Escherichia coli [14]): > 40 µg/mL; MIC (Staphylococcus aureus [15]): 5 µg/mL (≈ 12.4 µM); inhibition (Bacillus subtilis [18]): inactive; MIC [19]: 5 µg/mL (≈ 12.4 µM); Ratio IC50 [5]: 2
Cc1c(Cc2ccccc2)c(=O)oc2c(O)c(O)ccc12	10	42	24 (≈ 6.78 µg/mL)	10	20 (≈ 5.65 µg/mL)	Ratio IC50 [5]: 2
Cc1noc(NS(=O)(=O)c2ccc(NC(=O)CSc3nnc(-c4ccccc4)c(-c4ccccc4)n3)cc2)c1C	61	47	75 (≈ 43 µg/mL)	68	50 (≈ 28.6 µg/mL)	MIC (Escherichia coli [6]): 28.7 µg/mL (≈ 50.1 µM); MIC (Staphylococcus aureus [7]): 43 µg/mL (≈ 75.1 µM); MIC (Bacillus cereus): 57.3 µg/mL (≈ 100 µM); MIC (Enterococcus faecalis [8]): > 60 µg/mL; MIC (Bacillus subtilis [9]): > 60 µg/mL; MIC (Bacillus thuringiensis): 57.3 µg/mL (≈ 100 µM); MIC (Bacillus licheniformis): 57.3 µg/mL (≈ 100 µM); MIC (Enterococcus faecalis [10]): > 60 µg/mL; MIC (Priestia megaterium): 57.3 µg/mL (≈ 100 µM); MIC (Escherichia coli [14]): > 60 µg/mL; MIC (Staphylococcus aureus [15]): 57.3 µg/mL (≈ 100 µM); inhibition (Bacillus subtilis [18]): inactive; MIC [19]: 57.3 µg/mL (≈ 100 µM)
Cc1ccc(C)n1-c1ccc(SCC(=O)O)cc1		4	> 100	> 100	> 100	
COc1cc(/C=C2\SC(=S)N(c3ccc(Cl)cc3)C2=O)cc(OC)c1O	73	2	> 100	> 100	> 100	
Cn1c(SCc2cc(=O)oc3cc(O)c(O)cc23)nc2ccccc21	100	15	23 (≈ 8.15 µg/mL)	35	55 (≈ 19.5 µg/mL)	Ratio IC50 [5]: 2
Cc1ccc(C)n1-c1ccc(C(=O)O)c(O)c1	> 100		50 (≈ 11.6 µg/mL)	> 100	50 (≈ 11.6 µg/mL)	
CCC1(C)Cc2ccccc2-c2[nH]c3nnc(S)n3c(=O)c21 (centres undefined)	27	> 100	> 100	80	30 (≈ 9.37 µg/mL)	

Source: ChEMBL document CHEMBL1152954, “Discovery, characterization and comparison of inhibitors of Bacillus anthracis and Staphylococcus aureus replicative DNA helicases” (Bioorg Med Chem, 2009)
